Measurements published in ChEMBL document CHEMBL1122931, “Uridine 5'-diphosphate glucose analogues. Inhibitors of protein glycosylation that show antiviral activity” (J Med Chem, 1985).

How the values were obtained:
Human alphaherpesvirus 1 = test: Concentration that protects by 50% the cytopathic effect induced by herpes simplex virus - 1.; type: functional
In short: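 HeLa monolayers (DMEM + 10% newborn calf serum) infected with HSV-1 strain KOS (Vero-grown and titrated) at moi 0.5 pfu/cell in presence of several compound concentrations; 48 h at 37 °C, then cytopathic effect scored by phase-contrast microscopy. Toxicity judged microscopically in uninfected cells.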

[1] = (§1) Concentration that induces 50% cell toxicity was determined using monolayers of uninfected HeLa cells; type: cell-based; conditions: human, monolayers of uninfected HeLa cells; read-out: Tox50
In short: (§2)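 Uninfected HeLa monolayers, grown in DMEM with 10% newborn calf serum, were exposed to several concentrations of compound. They were incubated for 48 h at 37 °C, as in the parallel HSV-1 cytopathic-effect assay. Toxicity was judged by phase-contrast microscopy.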

HeLa = test: as §1; type: cell-based; conditions: human, hela; read-out: Tox50; in short: as §2

Structure (SMILES) | CPE50 (Human alphaherpesvirus 1) [µM] | CC50 [1] [µM] | CC50 (HeLa) [nM]
NC(=O)O[C@H]1O[C@H](COCc2ccccc2)[C@@H](OCc2ccccc2)[C@H](OCc2ccccc2)[C@H]1OCc1ccccc1 | >350 | > 350 | –
CC1(C)O[C@@H]2[C@H](O1)[C@@H](COS(=O)(=O)NC(=O)O[C@H]1O[C@H](COCc3ccccc3)[C@@H](OCc3ccccc3)[C@H](OCc3ccccc3)[C@H]1OCc1ccccc1)O[C@H]2n1ccc(=O)[nH]c1=O | 85 | 230 | –
O=C(NS(=O)(=O)OC[C@H]1OC(n2ccc(=O)[nH]c2=O)[C@H](O)[C@@H]1O)O[C@H]1O[C@H](COCc2ccccc2)[C@@H](OCc2ccccc2)[C@H](OCc2ccccc2)[C@H]1OCc1ccccc1 (some centres undefined) | 90 | 360 | –
CC(=O)N[C@H]1[C@@H](OC(=O)NS(=O)(=O)OC[C@H]2OC(n3ccc(=O)[nH]c3=O)[C@H](O)[C@@H]2O)O[C@H](COC(C)=O)[C@@H](OC(C)=O)[C@@H]1OC(C)=O (some centres undefined) | >575 | > 575 | –
CC1(C)O[C@@H]2[C@H](O1)[C@@H](COS(N)(=O)=O)O[C@H]2n1ccc(=O)[nH]c1=O | 740 | 740 | –
CC1(C)O[C@@H]2[C@H](O1)[C@@H](COC(N)=O)O[C@H]2n1ccc(=O)[nH]c1=O | >660 | > 660 | –
Nc1nc2c(ncn2COCCO)c(=O)[nH]1 [ACYCLOVIR] | 60 | 10000 | –
NC12CC3CC(CC(C3)C1)C2 [AMANTADINE] | 200 | 500 | –
O=c1[nH]c(=O)n([C@H]2C[C@H](O)[C@@H](CO)O2)cc1/C=C/Br [BRIVUDINE] | 1 | 400 | –
CC(=O)N[C@H]1[C@@H](O[C@@H]2O[C@H](CC(O)[C@H]3O[C@@H](n4ccc(=O)[nH]c4=O)[C@H](O)[C@@H]3O)[C@H](O)[C@H](O)[C@H]2NC(=O)/C=C/CC(C)C)O[C@H](CO)[C@@H](N)[C@@H]1O (some centres undefined) [TUNICAMYCIN] | – | – | 1000
